# Measurements collected from several papers.
# Protocols differ between the studies behind these lines.
# Target: Fibroblast growth factor receptor 1 (FGFR1, Homo sapiens, UniProt P11362)
Compound,assay,conditions,remaining binding
CC1CCCN1c1nccc(-c2cnn3ncccc23)n1 (stereo not shown),binding,1 µM,100%
CCN1CCN(Cc2ccc(C(=O)Nc3ccc(C)c(Oc4ccc5c(c4)CC(=O)N5)c3)cc2C(F)(F)F)CC1,"binding, competition with immobilised ligand",1 µM,78%
C[C@H](NC(=O)c1cnc2n1[C@](C)(Cc1ccc(C#N)cc1)C(=O)N2c1cc(Cl)c(F)c(Cl)c1)C(=O)NC1(c2ccccn2)CC1,"cell-free assay, competition with immobilised ligand",1 µM,100%
Nc1ncc2c(n1)-c1c([nH]c3ccc(C#CC4CC4)cc13)CCCC2,"binding, competition with immobilised ligand",1 µM,79%
CN(C)C(=O)Cn1cc(-c2nc([C@@](C)(c3ccc(-c4cnc(N)nc4)cc3)C3CC3)no2)cn1,"cell-free assay, competition with immobilised ligand",1 µM,95%
C[C@@H]1CCN(c2nccc(-c3cnn4ncccc34)n2)C1,binding,1 µM,100%
CS(=O)(=O)NCC[C@H](NC(=O)c1cncc2c1cnn2-c1ccc(F)cc1)c1ccnc(S(C)(=O)=O)c1,"cell-free assay, competition with immobilised ligand",1 µM,87%
CN(C)c1nccc(-c2cnn3ncccc23)n1,binding,1 µM,100%
O=C1CCc2cc(Nc3cc(OC4CCOCC4)c([N+](=O)[O-])cc3Cl)ccc2N1,"cell-free assay, competition with immobilised ligand",1 µM,93%
O=C(c1ccc(Nc2ncc(Cl)c(-c3cc4ccccc4s3)n2)cc1)N1CCC(N2CCCC2)CC1,"binding, competition with immobilised ligand",1 µM,36%
O=C(O)[C@H]1[C@H](Cn2nnc3ccccc3c2=O)CC[C@@H]1C(=O)c1ccc(OCCC2CCOCC2)cc1,"cell-free assay, competition with immobilised ligand",1 µM,98%
C=CC(=O)N1CCC(C(=O)NCC(=O)N2CCN(c3nc(-c4cnc(N)nc4C(F)F)nc(N4CCOCC4)n3)CC2)CC1,"binding, competition with immobilised ligand",1 µM,100%
CO[C@H]1CC[C@H](CNc2ccc(S(=O)(=O)NC(=O)c3ccc(N4CCN(CC5=C(c6ccc(Cl)cc6)CC(C)(C)CC5)CC4)cc3Oc3cnc4[nH]ccc4c3)cc2[N+](=O)[O-])CC1,"cell-free assay, competition with immobilised ligand",1 µM,68%
FC(F)(F)Oc1cccc(-c2cnc3ccc(-c4ccncc4)nn23)c1,"cell-free assay, competition with immobilised ligand",5 µM,72%
N[C@H]1CCN(c2nccc(-c3cnn4ncccc34)n2)C1,binding,1 µM,100%
O=C(NCCCN1CCOCC1)c1ccc(Nc2nccc(-c3cc4ccccc4s3)n2)cc1,"binding, competition with immobilised ligand",1 µM,88%
O=C(NCC1CCOCC1)c1n[nH]cc1NC(=O)c1c(F)cccc1F,"binding, competition with immobilised ligand",1 µM,100%
O=C(NCCCN1CCOCC1)c1ccc(Nc2ncc(Cl)c(-c3ccc(Cl)s3)n2)cc1,"binding, competition with immobilised ligand",1 µM,27%
c1cnn2ncc(-c3ccnc(N4CCC45COC5)n3)c2c1,binding,1 µM,100%
c1cncc(-c2cccc(Nc3nccc(NC4CCCCC4)n3)c2)c1,"binding, competition with immobilised ligand",10 µM,14%
CNC(=O)[C@@H]1CC[C@@H](n2c(-c3ccc4cnccc4c3)nc3ccc(C(=O)NCc4cccc(C(N)=O)c4)cc32)C1,"binding, competition with immobilised ligand",1 µM,90%
F[C@@H]1CCN(c2nccc(-c3cnn4ncccc34)n2)C1,binding,1 µM,87%
